Measurements from ChEMBL document CHEMBL4265950, “Discovery of furyl/thienyl β-carboline derivatives as potent and selective PDE5 inhibitors with excellent vasorelaxant effect” (Eur J Med Chem, 2018).

How the values were obtained:
[1] = molecular target: T1, cGMP-specific 3',5'-cyclic phosphodiesterase (Homo sapiens, UniProt O76074); assay: Inhibition of full length recombinant human N-terminal GST-tagged PDE5A1 expressed in baculovirus infected sf9 cells at 100 nM using FAM-cyclic-3',5-GMP as substrate after 1 hr by fluorescence polarization assay relative to control
Outline: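 Single-point test at 100 nM, reported as percent inhibition. Human PDE5 at 15 ng/mL with 100 nM FAM-cGMP in MOPS pH 7.5 buffer (MgCl2, EDTA, BSA, DTT), 1% DMSO final, 60 min at 25 °C. Binding agent added for 1 h, then fluorescence polarization read at […] nm.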

[2] = molecular target: T1, cGMP-specific 3',5'-cyclic phosphodiesterase; assay: Inhibition of full length recombinant human N-terminal GST-tagged PDE5A1 expressed in baculovirus infected sf9 cells using FAM-cyclic-3',5-GMP as substrate after 1 hr by fluorescence polarization assay
[3] = molecular target: Dual specificity calcium/calmodulin-dependent 3',5'-cyclic nucleotide phosphodiesterase 1A (Homo sapiens, UniProt P54750); assay: Inhibition of full length recombinant human N-terminal GST-tagged PDE1A expressed in baculovirus infected sf9 cells using FAM-cyclic-3',5-AMP as substrate after 1 hr by fluorescence polarization assay
Outline: (§1)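 Fluorescence polarization assay run at 25 °C for 60 min in 40 mM MOPS pH 7.5, 0.5 mM EDTA, 15 mM MgCl2, 0.15 mg/mL BSA, 1 mM DTT, 0.05% ProClin 200. Contained 15 ng/mL PDE isoform and 100 nM FAM-cGMP or FAM-cAMP according to isoform, with 1% DMSO final. Binding agent added for 1 h at 25 °C; read at […] nm. IC50 from normalized nonlinear dose-response fit.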

Homo sapiens [4] = organism: Homo sapiens; assay: Selectivity index, ratio of IC50 for inhibition of full length recombinant human N-terminal GST-tagged PDE6C expressed in baculovirus infected sf9 cells to IC50 for inhibition of full length recombinant human N-terminal GST-tagged PDE5A1 expressed in baculovirus infected sf9 cells
[5] = molecular target: cGMP-inhibited 3',5'-cyclic phosphodiesterase 3B (Homo sapiens, UniProt Q13370); assay: Inhibition of recombinant human N-terminal GST-tagged PDE3B (592 to end residues) expressed in baculovirus infected sf9 cells using FAM-cyclic-3',5-AMP as substrate after 1 hr by fluorescence polarization assay; outline: as §1
[6] = molecular target: cGMP-dependent 3',5'-cyclic phosphodiesterase (Homo sapiens, UniProt O00408); assay: Inhibition of recombinant human N-terminal FLAG-tagged PDE2A (2 to 941 residues) expressed in baculovirus infected sf9 cells using FAM-cyclic-3',5-AMP as substrate after 1 hr by fluorescence polarization assay; outline: as §1
[7] = molecular target: Cone cGMP-specific 3',5'-cyclic phosphodiesterase subunit alpha' (Homo sapiens, UniProt P51160); assay: Inhibition of full length recombinant human N-terminal GST-tagged PDE6C expressed in baculovirus infected sf9 cells using […] as substrate after 1 hr by fluorescence polarization assay
Homo sapiens [8] = organism: Homo sapiens; assay: Selectivity index, ratio of IC50 for inhibition of full length recombinant human N-terminal GST-tagged PDE11A4 expressed in baculovirus infected sf9 cells to IC50 for inhibition of full length recombinant human N-terminal GST-tagged PDE5A1 expressed in baculovirus infected sf9 cells
[9] = molecular target: Dual 3',5'-cyclic-AMP and -GMP phosphodiesterase 11A (Homo sapiens, UniProt Q9HCR9); assay: Inhibition of full length recombinant human N-terminal GST-tagged PDE11A4 expressed in baculovirus infected sf9 cells using FAM-cyclic-3',5-AMP as substrate after 1 hr by fluorescence polarization assay
[10] = molecular target: 3',5'-cyclic-AMP phosphodiesterase 4A (Homo sapiens, UniProt P27815); assay: Inhibition of full length recombinant human N-terminal GST-tagged PDE4A1A expressed in baculovirus infected sf9 cells using FAM-cyclic-3',5-AMP as substrate after 1 hr by fluorescence polarization assay
3',5'-cyclic-AMP phosphodiesterase 4A, sequence (P27815 whole entry): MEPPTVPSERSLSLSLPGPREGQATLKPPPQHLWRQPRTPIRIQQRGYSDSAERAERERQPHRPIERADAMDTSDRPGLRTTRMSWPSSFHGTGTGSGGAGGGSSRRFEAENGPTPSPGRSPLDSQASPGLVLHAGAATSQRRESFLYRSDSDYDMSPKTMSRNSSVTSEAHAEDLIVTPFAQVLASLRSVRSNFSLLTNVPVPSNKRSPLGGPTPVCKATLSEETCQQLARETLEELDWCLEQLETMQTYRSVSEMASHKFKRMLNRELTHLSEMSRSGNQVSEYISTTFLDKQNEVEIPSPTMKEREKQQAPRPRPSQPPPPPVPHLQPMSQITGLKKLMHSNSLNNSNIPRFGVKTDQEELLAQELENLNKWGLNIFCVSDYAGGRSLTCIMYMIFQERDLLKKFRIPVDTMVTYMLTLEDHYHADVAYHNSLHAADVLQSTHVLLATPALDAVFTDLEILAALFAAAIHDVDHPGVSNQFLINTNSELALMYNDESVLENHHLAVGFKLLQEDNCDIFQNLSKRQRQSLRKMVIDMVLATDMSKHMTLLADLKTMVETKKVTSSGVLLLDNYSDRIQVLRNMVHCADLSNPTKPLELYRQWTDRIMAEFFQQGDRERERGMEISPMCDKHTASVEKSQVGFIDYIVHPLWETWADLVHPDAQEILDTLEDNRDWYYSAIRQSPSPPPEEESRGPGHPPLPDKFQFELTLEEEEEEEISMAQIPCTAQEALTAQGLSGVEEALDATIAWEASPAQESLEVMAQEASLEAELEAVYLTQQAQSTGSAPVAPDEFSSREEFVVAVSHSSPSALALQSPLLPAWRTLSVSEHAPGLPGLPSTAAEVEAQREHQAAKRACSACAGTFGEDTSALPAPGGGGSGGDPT

cGMP-dependent 3',5'-cyclic phosphodiesterase, sequence (O00408 whole entry, the tested form may be a part): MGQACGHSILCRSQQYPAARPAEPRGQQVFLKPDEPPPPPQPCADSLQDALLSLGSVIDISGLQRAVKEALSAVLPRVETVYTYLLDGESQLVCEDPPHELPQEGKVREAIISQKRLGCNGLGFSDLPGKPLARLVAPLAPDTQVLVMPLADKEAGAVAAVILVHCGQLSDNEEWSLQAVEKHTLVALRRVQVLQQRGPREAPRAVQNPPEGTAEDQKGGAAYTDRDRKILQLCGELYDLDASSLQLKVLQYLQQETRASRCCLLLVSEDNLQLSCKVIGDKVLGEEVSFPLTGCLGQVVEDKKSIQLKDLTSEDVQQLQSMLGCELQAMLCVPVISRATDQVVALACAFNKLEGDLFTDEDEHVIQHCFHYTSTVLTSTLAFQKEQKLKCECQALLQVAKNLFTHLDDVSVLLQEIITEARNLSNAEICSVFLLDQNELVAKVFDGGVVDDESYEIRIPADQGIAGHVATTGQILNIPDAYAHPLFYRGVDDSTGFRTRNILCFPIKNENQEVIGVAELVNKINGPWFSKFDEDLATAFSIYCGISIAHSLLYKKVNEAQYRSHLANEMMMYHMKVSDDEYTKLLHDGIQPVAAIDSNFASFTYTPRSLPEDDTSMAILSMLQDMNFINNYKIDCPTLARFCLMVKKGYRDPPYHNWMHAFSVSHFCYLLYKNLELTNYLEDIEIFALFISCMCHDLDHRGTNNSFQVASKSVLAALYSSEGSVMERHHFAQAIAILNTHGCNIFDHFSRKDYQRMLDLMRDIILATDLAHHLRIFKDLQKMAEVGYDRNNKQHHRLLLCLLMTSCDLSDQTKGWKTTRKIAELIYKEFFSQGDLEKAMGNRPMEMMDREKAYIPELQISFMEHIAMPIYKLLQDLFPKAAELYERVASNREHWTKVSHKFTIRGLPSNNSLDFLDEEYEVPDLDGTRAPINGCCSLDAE
Dual 3',5'-cyclic-AMP and -GMP phosphodiesterase 11A, sequence (Q9HCR9 whole entry): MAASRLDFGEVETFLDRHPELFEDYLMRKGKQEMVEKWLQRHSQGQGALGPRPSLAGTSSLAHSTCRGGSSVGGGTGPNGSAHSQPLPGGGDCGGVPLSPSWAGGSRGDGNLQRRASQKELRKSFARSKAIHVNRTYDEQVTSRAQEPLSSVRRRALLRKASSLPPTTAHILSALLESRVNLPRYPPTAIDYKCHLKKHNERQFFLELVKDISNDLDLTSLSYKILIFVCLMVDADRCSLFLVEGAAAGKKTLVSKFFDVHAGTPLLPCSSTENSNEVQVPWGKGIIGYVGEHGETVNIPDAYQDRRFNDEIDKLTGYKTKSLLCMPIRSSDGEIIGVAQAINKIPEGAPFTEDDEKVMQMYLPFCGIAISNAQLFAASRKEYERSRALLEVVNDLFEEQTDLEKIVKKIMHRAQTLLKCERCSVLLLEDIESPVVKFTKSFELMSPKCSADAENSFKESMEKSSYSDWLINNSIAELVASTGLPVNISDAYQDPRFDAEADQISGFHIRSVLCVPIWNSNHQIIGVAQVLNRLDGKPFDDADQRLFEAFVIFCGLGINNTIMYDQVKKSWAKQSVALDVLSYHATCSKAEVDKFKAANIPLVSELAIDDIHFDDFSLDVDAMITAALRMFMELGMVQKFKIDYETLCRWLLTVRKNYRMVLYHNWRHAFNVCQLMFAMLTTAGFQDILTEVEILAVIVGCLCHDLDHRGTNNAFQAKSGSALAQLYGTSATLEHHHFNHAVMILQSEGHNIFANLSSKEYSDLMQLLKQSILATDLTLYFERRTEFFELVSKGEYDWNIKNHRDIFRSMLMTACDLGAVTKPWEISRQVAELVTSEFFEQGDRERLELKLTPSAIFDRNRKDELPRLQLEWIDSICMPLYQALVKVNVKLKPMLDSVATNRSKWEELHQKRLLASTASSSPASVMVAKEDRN
cGMP-inhibited 3',5'-cyclic phosphodiesterase 3B, sequence (Q13370 whole entry, the tested form may be a part): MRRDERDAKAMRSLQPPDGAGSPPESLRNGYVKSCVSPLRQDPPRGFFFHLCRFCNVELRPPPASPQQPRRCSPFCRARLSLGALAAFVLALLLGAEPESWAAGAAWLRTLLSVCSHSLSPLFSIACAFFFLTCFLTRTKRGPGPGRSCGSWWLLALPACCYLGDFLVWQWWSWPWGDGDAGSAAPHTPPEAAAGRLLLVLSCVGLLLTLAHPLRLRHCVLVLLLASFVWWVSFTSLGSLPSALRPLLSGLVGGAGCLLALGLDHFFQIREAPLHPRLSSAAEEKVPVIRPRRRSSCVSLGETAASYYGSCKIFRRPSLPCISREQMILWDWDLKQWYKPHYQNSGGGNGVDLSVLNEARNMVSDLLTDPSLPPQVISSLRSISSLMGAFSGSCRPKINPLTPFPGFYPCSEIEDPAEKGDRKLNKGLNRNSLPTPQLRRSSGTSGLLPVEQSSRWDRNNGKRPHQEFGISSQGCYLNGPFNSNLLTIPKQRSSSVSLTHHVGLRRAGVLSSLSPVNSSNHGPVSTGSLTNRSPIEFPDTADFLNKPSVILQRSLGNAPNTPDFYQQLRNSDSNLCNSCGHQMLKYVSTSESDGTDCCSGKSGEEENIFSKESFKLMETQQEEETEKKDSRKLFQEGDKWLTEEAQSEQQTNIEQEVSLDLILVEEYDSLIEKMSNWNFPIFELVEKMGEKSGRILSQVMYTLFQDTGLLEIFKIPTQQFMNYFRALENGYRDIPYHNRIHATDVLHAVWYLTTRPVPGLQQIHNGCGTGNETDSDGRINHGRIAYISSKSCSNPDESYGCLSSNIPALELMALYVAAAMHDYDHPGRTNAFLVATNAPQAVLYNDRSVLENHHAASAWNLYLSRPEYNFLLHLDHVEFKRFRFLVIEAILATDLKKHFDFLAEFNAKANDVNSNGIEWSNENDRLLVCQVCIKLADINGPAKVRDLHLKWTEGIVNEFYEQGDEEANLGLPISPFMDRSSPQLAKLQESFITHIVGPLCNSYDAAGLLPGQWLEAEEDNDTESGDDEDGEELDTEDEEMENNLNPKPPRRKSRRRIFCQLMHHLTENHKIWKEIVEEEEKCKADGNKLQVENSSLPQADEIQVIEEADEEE
Dual specificity calcium/calmodulin-dependent 3',5'-cyclic nucleotide phosphodiesterase 1A, sequence (P54750 whole entry, canonical isoform): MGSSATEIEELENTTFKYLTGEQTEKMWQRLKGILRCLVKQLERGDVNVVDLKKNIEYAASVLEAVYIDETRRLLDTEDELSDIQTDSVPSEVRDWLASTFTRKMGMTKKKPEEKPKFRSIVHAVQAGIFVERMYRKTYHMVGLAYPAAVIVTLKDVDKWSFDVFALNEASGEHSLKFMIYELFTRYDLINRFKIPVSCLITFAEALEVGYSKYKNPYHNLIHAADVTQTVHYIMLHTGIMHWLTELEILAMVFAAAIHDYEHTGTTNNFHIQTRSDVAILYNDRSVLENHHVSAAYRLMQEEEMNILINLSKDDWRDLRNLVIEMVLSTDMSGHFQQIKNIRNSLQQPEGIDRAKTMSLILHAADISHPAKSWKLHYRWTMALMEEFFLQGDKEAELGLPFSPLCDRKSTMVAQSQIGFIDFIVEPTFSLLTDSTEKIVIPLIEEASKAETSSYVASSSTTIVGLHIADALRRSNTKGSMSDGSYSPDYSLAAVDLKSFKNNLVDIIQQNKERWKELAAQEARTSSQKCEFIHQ

inhibition [1] [%]	IC50 [2] [µM]	SMILES	further results
27.7	–	CCN1C(=O)[C@@H]2Cc3c([nH]c4ccccc34)[C@H](c3sccc3C)N2C1=O	–
37.9	–	CCCCN1C(=O)[C@H]2Cc3c([nH]c4ccccc34)[C@H](c3ccc(CC)s3)N2C1=O	–
69	0.0564	CCc1ccc([C@H]2c3[nH]c4ccccc4c3C[C@H]3C(=O)N(C)CC(=O)N23)o1	–
35.2	–	CN1CC(=O)N2[C@@H](c3ccco3)c3[nH]c4ccccc4c3C[C@@H]2C1=O	–
79.4	0.0303	CCCCN1C(=O)[C@@H]2Cc3c([nH]c4ccccc34)[C@@H](c3ccc(CC)s3)N2C1=O	IC50 [3]: > 20 µM; Ratio IC50 (Homo sapiens [4]): 4; IC50 [5]: > 20 µM; IC50 [6]: > 20 µM; IC50 [7]: 0.107 µM; Ratio IC50 (Homo sapiens [8]): > 33; IC50 [9]: > 1 µM; IC50 [10]: > 10 µM
76.2	0.0364	CCCCN1C(=O)[C@H]2Cc3c([nH]c4ccccc34)[C@@H](c3ccc(CC)s3)N2C1=O	IC50 [3]: > 20 µM; Ratio IC50 (Homo sapiens [4]): > 27; IC50 [5]: > 20 µM; IC50 [6]: > 20 µM; IC50 [7]: > 1 µM; Ratio IC50 (Homo sapiens [8]): 10; IC50 [9]: 0.386 µM; IC50 [10]: > 10 µM
39.1	–	CCc1ccc([C@H]2c3[nH]c4ccccc4c3C[C@@H]3C(=O)N(C)CC(=O)N23)o1	–
76.1	0.0214	CCN1C(=O)[C@@H]2Cc3c([nH]c4ccccc34)[C@@H](c3sccc3C)N2C1=O	IC50 [3]: > 20 µM; Ratio IC50 (Homo sapiens [4]): 0.6; IC50 [5]: > 20 µM; IC50 [6]: > 20 µM; IC50 [7]: 0.013 µM; Ratio IC50 (Homo sapiens [8]): 7; IC50 [9]: 0.155 µM; IC50 [10]: > 10 µM
41.1	–	CCc1ccc([C@@H]2c3[nH]c4ccccc4c3C[C@H]3C(=O)N(C)CC(=O)N23)o1	–
89.5	0.0369	Cc1ccc([C@@H]2c3[nH]c4ccccc4c3C[C@@H]3C(=O)N(C)CC(=O)N23)o1	–
72.7	0.061	CCc1ccc([C@@H]2c3[nH]c4ccccc4c3C[C@H]3C(=O)N(C)CC(=O)N23)s1	–
66.7	0.0502	Cc1ccsc1[C@@H]1c2[nH]c3ccccc3c2C[C@@H]2C(=O)N(C)CC(=O)N12	–
40.2	–	Cc1ccc([C@H]2c3[nH]c4ccccc4c3C[C@@H]3C(=O)N(C)CC(=O)N23)s1	–
86.7	0.0199	CCc1ccc([C@H]2c3[nH]c4ccccc4c3C[C@H]3C(=O)N(C)CC(=O)N23)s1	IC50 [3]: > 20 µM; Ratio IC50 (Homo sapiens [4]): > 50; IC50 [5]: > 20 µM; IC50 [6]: > 20 µM; IC50 [7]: > 1 µM; Ratio IC50 (Homo sapiens [8]): > 50; IC50 [9]: > 1 µM; IC50 [10]: > 10 µM
45.8	0.155	CCc1ccc([C@H]2c3[nH]c4ccccc4c3C[C@@H]3C(=O)N(CC)C(=O)N23)s1	–
62.2	0.0812	CCc1ccc([C@H]2c3[nH]c4ccccc4c3C[C@H]3C(=O)N(CC)C(=O)N23)o1	–
40.5	–	Cc1ccc([C@H]2c3[nH]c4ccccc4c3C[C@@H]3C(=O)N(C)CC(=O)N23)o1	–
44.1	0.383	CCc1ccc([C@H]2c3[nH]c4ccccc4c3C[C@H]3C(=O)N(CC)C(=O)N23)s1	–
83.6	0.0276	CCc1ccc([C@H]2c3[nH]c4ccccc4c3C[C@@H]3C(=O)N(CC)C(=O)N23)o1	IC50 [3]: > 20 µM; Ratio IC50 (Homo sapiens [4]): 0.4; IC50 [5]: > 20 µM; IC50 [6]: > 20 µM; IC50 [7]: 0.01 µM; Ratio IC50 (Homo sapiens [8]): 29; IC50 [9]: 0.802 µM; IC50 [10]: > 10 µM
38.8	–	CCc1ccc([C@H]2c3[nH]c4ccccc4c3C[C@@H]3C(=O)N(C)CC(=O)N23)s1	–
35.9	–	CCCCN1C(=O)[C@@H]2Cc3c([nH]c4ccccc34)[C@H](c3ccc(CC)s3)N2C1=O	–
39.8	–	CN1CC(=O)N2[C@@H](c3ccc(Br)s3)c3[nH]c4ccccc4c3C[C@@H]2C1=O	–
48.1	–	CN1CC(=O)N2[C@H](c3ccco3)c3[nH]c4ccccc4c3C[C@@H]2C1=O	–

Further lines, the compound ahead of its results:

SMILES	inhibition [1] [%]	IC50 [2] [µM]	further results
CCc1ccc(C(=O)c2[nH]c3ccccc3c2CCNc2ncc(-c3ccc(OC)c(OC)c3)cn2)o1	29.1	–	–
Cc1ccc(C(=O)c2[nH]c3ccccc3c2CCNc2ccc(-c3ccccn3)cn2)o1	23.7	–	–
Cc1ccsc1[C@H]1c2[nH]c3ccccc3c2C[C@@H]2C(=O)N(C)CC(=O)N12	57.4	0.0975	–
CCc1ccc(C2c3[nH]c4ccccc4c3CCN2C(=O)/C=C/c2cccc(Br)c2)s1 (centres undefined)	33.7	–	–
CCNC(=O)N1[C@H](c2ccc(CC)s2)c2[nH]c3ccccc3c2C[C@@H]1C(=O)OC	41.3	–	–
c1ccc(-c2ccc(N3CCc4c([nH]c5ccccc45)C3c3cc4ccccc4o3)nc2)nc1 (centres undefined)	15.2	–	–
CCc1ccc(C2c3[nH]c4ccccc4c3CCN2c2ncc(-c3ccc(OC)c(OC)c3)cn2)s1 (centres undefined)	27.6	–	–
CCc1ccc(C2c3[nH]c4ccccc4c3CCN2C(=O)/C=C/c2ccc(C(=O)O)cc2)s1 (centres undefined)	47.4	0.235	–
CCc1ccc(C(=O)c2[nH]c3ccccc3c2C[C@@H]2NC(=O)N(CC)C2=O)s1	27.3	–	–
CCc1ccc(C(=O)c2[nH]c3ccccc3c2CCNc2ccc(-c3ccccn3)cn2)o1	16.1	–	–
Cc1cc(C(=O)c2[nH]c3ccccc3c2CCNc2ccc(-c3ccccn3)cn2)sc1C	1.7	–	–
CCCc1ccc(C2c3[nH]c4ccccc4c3CCN2c2ccc(-c3ccccn3)cn2)s1 (centres undefined)	28	–	–
CCc1ccc(C(=O)c2[nH]c3ccccc3c2C[C@H]2NC(=O)CN(C)C2=O)s1	21.1	–	–
CN1CC(=O)N2[C@@H](c3sccc3Br)c3[nH]c4ccccc4c3C[C@@H]2C1=O	41.6	–	–
CCc1ccc(C2c3[nH]c4ccccc4c3CCN2C(=O)/C=C/c2ccc(C(=O)OC)cc2)s1 (centres undefined)	43.9	–	–
Cc1ccc(C2c3[nH]c4ccccc4c3CCN2c2ccc(-c3ccccn3)cn2)o1 (centres undefined)	23.2	–	–
O=C(c1cc2ccccc2o1)c1[nH]c2ccccc2c1CCNc1ccc(-c2ccccn2)cn1	17.7	–	–
CCc1ccc(C(=O)c2[nH]c3ccccc3c2CCNc2ncc(-c3ccc(OC)c(OC)c3)cn2)s1	24.7	–	–
CN1CC(=O)N2[C@H](c3sccc3Br)c3[nH]c4ccccc4c3C[C@@H]2C1=O	67.2	0.0802	–
Cc1cc(C2c3[nH]c4ccccc4c3CCN2c2ccc(-c3ccccn3)cn2)sc1C (centres undefined)	21.2	–	–
Cc1ccc(C(=O)c2[nH]c3ccccc3c2CCNc2ccc(-c3ccccn3)cn2)s1	20.4	–	–
CCc1ccc(C2c3[nH]c4ccccc4c3C(=O)CN2c2ncc(-c3ccc(OC)c(OC)c3)cn2)s1 (centres undefined)	69.4	0.0397	Ratio IC50 (Homo sapiens [4]): 6; IC50 [7]: 0.253 µM; Ratio IC50 (Homo sapiens [8]): 4; IC50 [9]: 0.153 µM
CCc1ccc(C2c3[nH]c4ccccc4c3CCN2c2ncc(-c3ccc(OC)c(OC)c3)cn2)o1 (centres undefined)	47.6	0.177	–
COc1cccc2cc(C(=O)c3[nH]c4ccccc4c3CCNc3ccc(-c4ccccn4)cn3)oc12	23.9	–	–
CCc1ccc(C(=O)c2[nH]c3ccccc3c2C[C@@H]2NC(=O)CN(C)C2=O)s1	23.3	–	–
CCc1ccc(C2c3[nH]c4ccccc4c3CCN2c2ccc(-c3ccccn3)cn2)o1 (centres undefined)	39.2	–	–
CCc1ccc(C(=O)c2[nH]c3ccccc3c2C[C@H]2NC(=O)N(CC)C2=O)s1	11.1	–	–
Cc1ccc(C2c3[nH]c4ccccc4c3CCN2c2ccc(-c3ccccn3)cn2)s1 (centres undefined)	38.1	–	–
CCCc1ccc(C(=O)c2[nH]c3ccccc3c2CCNc2ccc(-c3ccccn3)cn2)s1	18.3	–	–
COc1cccc2cc(C3c4[nH]c5ccccc5c4CCN3c3ccc(-c4ccccn4)cn3)oc12 (centres undefined)	17.5	–	–
